Experimental data from ChEMBL document CHEMBL4406863, “Effective Virtual Screening Strategy toward heme-containing proteins: Identification of novel IDO1 inhibitors” (Eur J Med Chem, 2019).
Calls of active or inactive are those of the source. The calls are words filed in the database; no cut-off is given here.

Legend:
[1] = Cytotoxicity against human HeLa cells assessed as survival rate at 30 uM incubated for 24 hrs by MTT assay relative to control; type: cell-based; conditions: read-out: Activity
[2] = target: Indoleamine 2,3-dioxygenase 1 (Homo sapiens, UniProt P14902); test: Inhibition of IDO1 in IFN-gamma stimulated human HeLa cells assessed as reduction in kynurenine production using L-tryptophan as substrate incubated for 24 hrs; type: cell-based
[3] = target: Tryptophan 2,3-dioxygenase (Homo sapiens) (UniProt P48775); test: Inhibition of IFN-gamma-induced human TDO2 transfected in HeLa cells at 10 times IDO1 IC50 concentration using L-tryptophan as substrate incubated for 24 hrs relative to control; type: cell-based
Method in brief: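 HeLa cells transfected for 24 h with a human TDO2 plasmid, then reseeded at 5 × 10^3/well. After 6 h, IFN-γ and compounds added in medium with […] for 24 h. Supernatant treated with 6.1 N TCA at 50 °C for 30 min and centrifuged; kynurenine read with p-dimethylaminobenzaldehyde at 480 nm.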

HeLa = test: Effect on IDO1 expression in IFN-gamma-stimulated human HeLa cells at 3 times IDO1 IC50 for 24 hrs by western blot analysis; type: functional, cell-based
Method in brief: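 HeLa cells (2 × 10^5/well) exposed to human IFN-γ 100 ng/mL with or without compound for 24 h. Lysis in 50 mM Tris-HCl pH 8.0 with detergents and protease inhibitors, then 10% SDS-PAGE and PVDF transfer. Membrane blocked with 5% milk and probed with anti-IDO antibody and HRP secondary; band intensity quantified.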

[4] = target: Indoleamine 2,3-dioxygenase 1 (Mus musculus) (UniProt P28776); test: Reversal of IDO1-mediated immunosuppression in mouse CT26 co-cultured with T-cells assessed as ConA- stimulated differentiation of Treg cells at 0.3 uM measured after 48 hrs by FOXP3-APC based flow cytometry analysis (reference value: 11.4 %)
Mus musculus [5] = test: Induction of apoptosis in BALB/c mouse xenografted with CT26 cells at 50 mg/kg via oral gavage for 17 days by TUNEL assay; type: functional, organism-based
Method in brief: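 TUNEL staining of tumor sections from the 17-day CT26/BALB/c study. Apoptotic nuclei scored by fluorescence microscopy under a FITC filter (green).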

Mus musculus [6] = test: Induction of apoptosis in BALB/c mouse xenografted with CT26 cells assessed as nuclear chromatin margination at 50 mg/kg via oral gavage for 17 days by H&E staining based analysis; type: functional, organism-based
Method in brief: (§1)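 Tumor tissue from the 17-day CT26/BALB/c gavage study stained with hematoxylin and eosin. Nuclei, cytoplasm and cell morphology assessed by microscopy.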

Mus musculus [7] = test: Induction of apoptosis in BALB/c mouse xenografted with CT26 cells assessed as cell shrinkage at 50 mg/kg via oral gavage for 17 days by H&E staining based analysis; type: functional, organism-based; method in brief: as §1
[8] = target: Indoleamine 2,3-dioxygenase 1 (Mus musculus) (UniProt P28776); test: Reversal of IDO1-mediated immunosuppression in mouse CT26 co-cultured with T-cells assessed as increase in IFN-gamma production measured after 48 hrs by ELISA relative to control
Method in brief: (§2)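 CT26 cells (1 × 10^5/well) exposed to compound ([…]) in medium with […] for 48 h. BALB/c splenic T cells resuspended in a 1:1 mix of this supernatant and RPMI/10% FBS with […] for 48 h. IFN-γ measured by ELISA; proliferation by MTT (1 mg/mL, 4 h, 37 °C, DMSO, 570 nm). Three replicate wells, mean ± SEM.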

Mus musculus [9] = test: Decrease in FOXP3-postive T cells in BALB/c mouse xenografted with CT26 cells at 50 mg/kg via oral gavage for 17 day by immunohistochemical analysis; type: functional, organism-based
Method in brief: (§3)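 Paraffin sections of CT26 tumors from the 17-day BALB/c study. Sections deparaffinized, rehydrated and treated with 2% H2O2. Blocked with 3% goat serum, then incubated 2 h at room temperature with the specific primary antibody. Detection with streptavidin-HRP for 40 min and DAB, hematoxylin counterstain, microscopic imaging.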

CT26 [10] = test: Antitumor activity against mouse CT26 cells xenografted in BALB/c mouse assessed as decrease in tumour weight at 50 mg/kg, po via gavage for 17 days by vernier caliper method relative to control; type: functional; conditions: 408 h
CT26 [11] = test: Antitumor activity against mouse CT26 cells xenografted in BALB/c mouse assessed as decrease in tumour growth at 50 mg/kg, po via gavage for 17 days by vernier caliper method; type: functional, organism-based
Mus musculus [12] = test: Increase in infiltrating CD8-positive T cells in BALB/c mouse xenografted with CT26 cells at 50 mg/kg via oral gavage for 17 day by immunohistochemical analysis; type: functional, organism-based; method in brief: as §3
Mus musculus [13] = test: Increase in Granzyme B expression in BALB/c mouse xenografted with CT26 cells at 50 mg/kg via oral gavage for 17 day by immunohistochemical analysis; type: functional, organism-based; method in brief: as §3
Mus musculus [14] = test: Induction of apoptosis in BALB/c mouse xenografted with CT26 cells assessed as nuclear chromatin condensation at 50 mg/kg via oral gavage for 17 days by H&E staining based analysis; type: functional, organism-based; method in brief: as §1
CT26 [15] = test: Antitumor activity against mouse CT26 cells xenografted in immunodeficient BALB/c nude mouse assessed as reduction in tumour growth at 50 mg/kg, po via gavage for 10 days by vernier caliper method; type: functional, organism-based
Method in brief: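 BALB/c nude mice carrying subcutaneous CT26 tumors (1 × 10^6 cells, armpit). Randomized 3 days post-implant into vehicle or treatment groups (n = 6). Oral gavage given on days 1–10; 5-Fu served as reference. Tumor volume and body weight recorded, and tumors weighed after sacrifice.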

[16] = target: Indoleamine 2,3-dioxygenase 1 (Mus musculus) (UniProt P28776); test: Reversal of IDO1-mediated immunosuppression in mouse CT26 co-cultured with T-cells assessed as increase in T cell proliferation measured after 48 hrs by MTT assay; method in brief: as §2
[17] = Toxicity in BALB/c mouse xenografted with mouse CT26 cells assessed as effect on body weight at 50 mg/kg, po via gavage for 17 days and measured at day 17; type: organism-based; conditions: in vivo, 408 h
Mus musculus [18] = test: Induction of apoptosis in BALB/c mouse xenografted with CT26 cells assessed as decrease in PCNA expression at 50 mg/kg via oral gavage for 17 days by immunohistochemistry analysis; type: functional, organism-based; method in brief: as §3
Mus musculus [19] = test: Increase in IFN-gamma expression in BALB/c mouse xenografted with CT26 cells at 50 mg/kg via oral gavage for 17 day by immunohistochemical analysis; type: functional, organism-based; method in brief: as §3
CT26 [20] = test: Antitumor activity against mouse CT26 cells xenografted in immunodeficient BALB/c nude mouse assessed as reduction in tumour growth at 25 mg/kg, ip administered every two days for 17 days and measured at day 17 by vernier caliper method; type: functional, organism-based
[21] = target: Indoleamine 2,3-dioxygenase 1 (Mus musculus) (UniProt P28776); test: Reversal of IDO1-mediated immunosuppression in mouse CT26 co-cultured with T-cells assessed as increase in IFN-gamma production measured after 48 hrs by ELISA; method in brief: as §2

Tryptophan 2,3-dioxygenase (Homo sapiens), sequence (P48775 whole entry, looked up): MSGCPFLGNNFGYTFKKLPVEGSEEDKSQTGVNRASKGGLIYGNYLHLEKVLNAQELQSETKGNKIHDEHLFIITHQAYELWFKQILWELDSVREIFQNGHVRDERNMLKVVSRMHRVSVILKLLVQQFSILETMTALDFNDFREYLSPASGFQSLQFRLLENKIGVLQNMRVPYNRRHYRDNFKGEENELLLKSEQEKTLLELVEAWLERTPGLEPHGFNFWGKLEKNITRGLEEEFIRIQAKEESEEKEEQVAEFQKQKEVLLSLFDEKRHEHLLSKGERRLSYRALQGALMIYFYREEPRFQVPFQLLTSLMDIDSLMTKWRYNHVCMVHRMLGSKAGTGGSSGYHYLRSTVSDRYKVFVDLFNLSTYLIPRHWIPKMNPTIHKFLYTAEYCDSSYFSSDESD
Indoleamine 2,3-dioxygenase 1 (Mus musculus), sequence (P28776 whole entry, looked up): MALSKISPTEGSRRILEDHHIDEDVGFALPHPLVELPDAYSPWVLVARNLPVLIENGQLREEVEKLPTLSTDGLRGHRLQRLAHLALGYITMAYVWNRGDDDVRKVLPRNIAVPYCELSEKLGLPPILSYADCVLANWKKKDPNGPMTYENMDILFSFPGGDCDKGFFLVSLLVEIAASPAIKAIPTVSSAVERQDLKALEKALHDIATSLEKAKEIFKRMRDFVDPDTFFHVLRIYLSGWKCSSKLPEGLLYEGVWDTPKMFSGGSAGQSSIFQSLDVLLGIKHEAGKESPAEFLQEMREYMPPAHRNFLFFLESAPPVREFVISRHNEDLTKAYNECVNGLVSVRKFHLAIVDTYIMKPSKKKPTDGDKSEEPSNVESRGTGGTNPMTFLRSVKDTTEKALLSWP
Indoleamine 2,3-dioxygenase 1, sequence (P14902 whole entry): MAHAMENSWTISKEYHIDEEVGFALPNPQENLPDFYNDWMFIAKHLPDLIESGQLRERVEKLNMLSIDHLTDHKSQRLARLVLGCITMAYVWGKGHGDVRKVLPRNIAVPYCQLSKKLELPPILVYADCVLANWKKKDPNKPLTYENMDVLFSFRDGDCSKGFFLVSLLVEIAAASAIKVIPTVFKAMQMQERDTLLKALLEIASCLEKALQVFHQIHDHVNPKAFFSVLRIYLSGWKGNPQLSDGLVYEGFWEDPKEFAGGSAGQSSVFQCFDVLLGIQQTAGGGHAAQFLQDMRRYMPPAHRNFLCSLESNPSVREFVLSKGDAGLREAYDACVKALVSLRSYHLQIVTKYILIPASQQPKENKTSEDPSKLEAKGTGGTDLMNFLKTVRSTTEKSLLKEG

Row | Structure (SMILES) | viability at 24 h, 30 µM [1] | IC50 [2] | further results
1 | Cc1ccccc1NC(=O)c1cc2ccccc2c(/C=N/Nc2nc3ccccc3s2)c1O | 101% | – | –
2 | CCNC(=O)C(=O)N/N=C/c1c(O)ccc2ccccc12 | 102% | > 30 µM | –
3 | O=C(CSc1ccc(Cl)cc1)N/N=C/c1c(O)ccc2ccccc12 | 106% | 6 µM | –
4 | CCC(Nc1ccc(Cl)cc1C)C(=O)N/N=C/c1ccccc1O (stereo not drawn) | – | – | inhibition [3]: < 20%; Activity (HeLa): inactive
5 | CCC(Nc1ccc(Cl)cc1C)C(=O)N/N=C/c1ccccc1 (stereo not drawn) | – | – | Activity [4]: 5.9%; Activity (Mus musculus [5]): Active; Activity (Mus musculus [6]): Active; Activity (Mus musculus [7]): Active; inhibition [3]: < 20%; fold change (FC) [8]: 2; Activity (Mus musculus [9]): Active; inhibition in vivo at 50 mg/kg (CT26 [10]): 36%; Activity (HeLa): inactive; inhibition (CT26 [11]): Active; Activity (Mus musculus [12]): Active; Activity (Mus musculus [13]): Active; Activity (Mus musculus [14]): Active; Activity (CT26 [15]): inactive; Activity [16]: Active; Activity [17]: Non-Toxic; Activity (Mus musculus [18]): Active; Activity (Mus musculus [19]): Active
6 | COc1ccccc1NCC(=O)N/N=C/c1c(O)ccc2ccccc12 | 114% | 8.6 µM | –
7 | O=C(Cn1cnc2scc(-c3ccc(F)cc3)c2c1=O)NC(=O)NCc1ccccc1 | 100% | > 30 µM | –
8 | COc1cccc(NCc2nnc3n2N=C(c2ccc(Br)cc2)CS3)c1 | 101% | 20.6 µM | –
9 | O=C(N/N=C/c1c(O)ccc2ccccc12)C(=O)Nc1cccc(C(F)(F)F)c1 | 59% | – | –
10 | OC(CC1c2ccccc2-c2cncn21)C1CCCCC1 (stereo not drawn) | – | – | inhibition [3]: < 20%
11 | CCC(Nc1ccc(Cl)cc1C)C(=O)N/N=C/c1c(O)ccc2ccccc12 (stereo not drawn) | 105% | 2.1 µM | Activity [4]: 6.7%; Activity (HeLa): inactive; Activity [16]: Active
12 | Cc1ccc(C2=Nn3c(CNc4ccc(F)cc4)nnc3SC2)cc1 | 110% | – | –
13 | Cc1ccc(-c2csc3ncn(CC(=O)Nc4cccc5ccccc45)c(=O)c23)cc1 | 99% | 20.1 µM | –
14 | CCC(Nc1ccc(Cl)cc1C)C(=O)N/N=C/c1cccc2ccccc12 (stereo not drawn) | – | 2.2 µM | –
15 | COc1cccc(NCc2nnc3n2N=C(c2cccc(OC)c2)CS3)c1 | 104% | > 30 µM | –
16 | CN(C)c1ccc(C(=O)N/N=C/c2c(O)ccc3ccccc23)cc1 | 114% | 21.1 µM | –
17 | COc1ccc(NC(=O)Cn2cnc3scc(-c4ccc(OC)c(OC)c4)c3c2=O)cc1 | 101% | 5.6 µM | –
18 | Cc1sc2ncn(CC(=O)NCc3ccccc3)c(=O)c2c1-c1ccc(Br)cc1 | 84% | – | –
19 | COc1ccccc1C(=O)N/N=C/c1c(O)ccc2ccccc12 | 100% | 11.3 µM | –
20 | COc1ccccc1N(CC(=O)N/N=C/c1c(O)ccc2ccccc12)S(C)(=O)=O | 89% | > 30 µM | –
21 | Cc1nc2ccccc2n1Cc1nnc2n1N=C(c1ccc(Cl)cc1)CS2 | 85% | – | –

Row | Structure (SMILES) | viability at 24 h, 30 µM [1] | IC50 [2] | further results
22 | NS(=O)(=O)NCCNc1nonc1C(=NO)Nc1ccc(F)c(Br)c1 [EPACADOSTAT] | 92% | – | –
23 | Fc1ccc(C2=Nn3c(CNc4ccc5c(c4)OCO5)nnc3SC2)cc1 | 100% | – | –
24 | COc1ccc(CC(=O)N/N=C/c2c(O)ccc3ccccc23)cc1 | 91% | > 30 µM | –
25 | c1ccc(C2=Nn3c(CN4CCc5ccccc54)nnc3SC2)cc1 | 98% | > 30 µM | –
26 | Oc1ccccc1CN1CCCC(c2n[nH]cc2-c2ccc(Cl)cc2)C1 (stereo not drawn) | 101% | 18.6 µM | –
27 | Cc1ccc(NCc2nnc3n2N=C(c2ccc(Cl)cc2)CS3)cc1 | 100% | – | –
28 | Cc1ccc(OCC(=O)N/N=C/c2c(O)ccc3ccccc23)c(C)c1 | 80% | > 30 µM | –
29 | O=C(Cn1cnc2scc(-c3ccccc3)c2c1=O)NC(=O)Nc1ccccc1 | 85% | > 30 µM | –
30 | CN(C)c1ccc(/C=C(/NC(=O)c2ccccc2Cl)C(=O)N/N=C/c2c(O)ccc3ccccc23)cc1 | 66% | – | –
31 | O=c1[nH]cc(F)c(=O)[nH]1 | – | – | Activity (CT26 [20]): Active
32 | NS(=O)(=O)NCCNc1nonc1/C(=N/O)Nc1ccc(F)c(Br)c1 | – | – | inhibition [3]: < 20%
33 | O=C(Cc1ccccc1)N/N=C/c1c(O)ccc2cc([N+](=O)[O-])ccc12 | 108% | 4.8 µM | inhibition [3]: < 20%; Activity (HeLa): inactive
34 | CCOc1ccc(/C=N/NC(=O)c2c(O)ccc3ccccc23)cc1 | 112% | 27.3 µM | –
35 | Oc1ccc2ccccc2c1/C=N/Nc1nccs1 | 99% | > 30 µM | –
36 | O=C(Cn1cnc2scc(-c3ccc(Cl)cc3)c2c1=O)NCc1ccco1 | 108% | 12.4 µM | –
37 | O=C(Cc1ccc([N+](=O)[O-])cc1)N/N=C/c1c(O)ccc2ccccc12 | 106% | 10.3 µM | –
38 | COc1ccc(NC(=O)Cn2cnc3scc(-c4ccc(C)cc4)c3c2=O)cc1 | 107% | 3.2 µM | Activity [4]: 10.8%; Activity [21]: Active; Activity (Mus musculus [6]): Active; Activity (Mus musculus [7]): Active; inhibition [3]: < 20%; Activity (HeLa): inactive; inhibition (CT26 [11]): Active; Activity (Mus musculus [14]): Active; Activity [16]: Active
39 | O=C(N/N=C/c1c(O)ccc2ccccc12)Nc1ccccc1 | 102% | > 30 µM | –
40 | CCOc1ccc(NCc2nnc3n2N=C(c2cccs2)CS3)cc1 | 101% | > 30 µM | –
41 | NS(=O)(=O)c1ccc(NC(=O)Cn2cnc3scc(-c4ccco4)c3c2=O)cc1 | 77% | – | –
